This note sets out measurements from ChEMBL document CHEMBL1629506, “Design, synthesis and structure-activity relationship study of novel pyrazole-based heterocycles as potential antitumor agents” (Eur J Med Chem, 2010).

One series concerns MDA-MB-231. Put plainly: Growth inhibition of human MDA-MB-231cells after 48 hrs by sulforhodamine B assay. The series is classed as functional. To be noted: MDA-MB-231, 48 h. The gist of the method: (§1)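 Cells were plated at 5000–40,000 cells/well, depending on doubling time, and preincubated 24 h at 37 °C in 5% CO2. Time-zero plates were TCA-fixed at drug addition. Compounds were dissolved in DMSO and tested at five concentrations (10-fold or ½-log dilutions) for 48 h. Cells were fixed with cold TCA, stained with 0.4% sulforhodamine B and read at 515 nm. GI50 was taken as the concentration giving 50% growth.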
For orientation: The SRB assay estimates cell density from bound dye.

Series [1] relates to Rattus norvegicus. Put plainly: Antiestrogenic activity in Sprague-Dawley rat assessed as reduction in estradiol induced uterine weight upto 0.06 ug, po after 8 days. The series is classed as functional. The arrangement: scale not given: the % may be the effect or the level left. The procedure, abridged: (§2)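 Immature ovariectomized female Sprague-Dawley rats (~55 g), groups of 12. Estradiol 0.03–0.05 given s.c. daily for 7 days, with test compound or letrozole reference at various doses up to 0.06 per animal, given orally in 0.5% carboxymethylcellulose. Controls received estradiol alone. Uterine weights were taken on day 8 and group means expressed as % reduction versus estradiol-only controls. Potency was taken relative to letrozole.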

In the next series the test system is IGROV-1. Briefly: Growth inhibition of human IGROV1 cells after 48 hrs by sulforhodamine B assay. To be noted: IGROV-1, 48 h. In kind it is functional. The procedure, abridged:
as §1

A further series has as its system MDA-N. Put plainly: Growth inhibition of human MDA-N cells after 48 hrs by sulforhodamine B assay. The series is classed as functional. The gist of the method: as §1
The next series concerns BT-549. Briefly: Growth inhibition of human BT549 cells after 48 hrs by sulforhodamine B assay. The series is classed as functional. Conditions: BT-549, 48 h. The procedure, abridged:
as §1

In series [2] the test system is Rattus norvegicus. Briefly: Antiestrogenic activity in Sprague-Dawley rat assessed as reduction in estradiol induced uterine weight 0.06 ug, po after 8 days relative to letrozole. In kind it is functional. The procedure, abridged:
as §2

Another series concerns NCI/ADR-RES. Briefly: Growth inhibition of human NCI/ADR-RES cells after 48 hrs by sulforhodamine B assay. The series is classed as functional. The procedure, abridged:
as §1

The nature of series [3]: Acute toxicity in mouse after 24 hrs. In kind it is organism-based. To be noted: in vivo. The gist of the method: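 Adult mice of both sexes, acclimatized 1 week (12 h light/dark, 21–23 °C), fasted 12 h before dosing. 30 mice in 6 groups of 5 each got a single oral gavage dose, at different dose levels, of a fine-powder aqueous suspension. LD50 was determined, with values as group means of five mice.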

For a further series, the system named is OVCAR-3. Briefly: Growth inhibition of human OVCAR3 cells after 48 hrs by sulforhodamine B assay. To be noted: OVCAR-3, 48 h. The series is classed as functional. The gist of the method: as §1
In a further series the test system is OVCAR-8. Put plainly: Growth inhibition of human OVCAR8 cells after 48 hrs by sulforhodamine B assay. In kind it is functional. Conditions: OVCAR-8, 48 h. The procedure, abridged: as §1
Another series deals with MDA-MB-435. Put plainly: Growth inhibition of human MDA-MB-435 cells after 48 hrs by sulforhodamine B assay. In kind it is functional. To be noted: MDA-MB-435, 48 h. The gist of the method: as §1
A short description of series [4]: Growth inhibition of human Hs 578T cells after 48 hrs by sulforhodamine B assay. The series is classed as functional. The gist of the method: as §1
A further series relates to T47D. Put plainly: Growth inhibition of human T47D cells after 48 hrs by sulforhodamine B assay. In kind it is functional. The gist of the method:
as §1

Another series concerns OVCAR-5. Put plainly: Growth inhibition of human OVCAR5 cells after 48 hrs by sulforhodamine B assay. In kind it is functional. Conditions: OVCAR-5, 48 h. The gist of the method: as §1
The test system of a further series is OVCAR-4. Put plainly: Growth inhibition of human OVCAR4 cells after 48 hrs by sulforhodamine B assay. The series is classed as functional. Conditions: OVCAR-4, 48 h. The gist of the method: as §1
A further series relates to SK-OV-3. Briefly: Growth inhibition of human SKOV3 cells after 48 hrs by sulforhodamine B assay. The series is classed as functional. To be noted: SK-OV-3, 48 h. The gist of the method:
as §1

In a further series the test system is MCF7. Briefly: Growth inhibition of human MCF7 cells after 48 hrs by sulforhodamine B assay. Conditions: MCF7, 48 h. The series is classed as functional. The procedure, abridged: as §1

For orientation: GI50 means the concentration at which growth is held to half of that of the control. A word on the LD50: it is the dose at which mortality reaches 50%. With `N#Cc1ccc(C(c2ccc(C#N)cc2)n2cncn2)cc1` [LETROZOLE], the GI50 came to 0.15 µM in the series on MDA-MB-231; 0.095 µM in the series on IGROV-1; 1.61 µM in the series with MDA-N; 0.89 µM in the series with BT-549; 1.16 µM with NCI/ADR-RES; 5.87 µM in the series with OVCAR-3. Besides, the GI50 with OVCAR-8 turned out to be 4.5 µM; in the series on MDA-MB-435, 0.067 µM; in series [4], 2.17 µM; in the series on T47D, 0.44 µM; in the series on OVCAR-5 it was 1.62 µM; with OVCAR-4 it was 0.88 µM. The GI50 in the series with SK-OV-3 is 1.09 µM; with MCF7 it was 0.7 µM. Besides, the Activity with Rattus norvegicus [1] was found to be 21.65%. Moreover, the potency ratio vs letrozole in the series with Rattus norvegicus [2] amounted to 1. The LD50 at 24 h in [3] came out at 253 mg/kg.

On to `CN(C)/C=C/C(=O)c1nn(-c2ccccc2)c(-c2ccccc2)c1C#N`, for which the GI50 with MDA-MB-231 was found to be 50.4 µM; with IGROV-1 it was 98 µM; with MDA-N, 45.4 µM; in the series with BT-549, 31.1 µM; with NCI/ADR-RES, 90.6 µM; with OVCAR-3, 98.8 µM. Also, the GI50 in the series on OVCAR-8 was 75.8 µM; with MDA-MB-435, greater than 100 µM; in series [4], greater than 100 µM; in the series with T47D, 30.2 µM; in the series with OVCAR-5 it was greater than 100 µM; in the series on OVCAR-4, 63.8 µM. Also, the GI50 in the series on SK-OV-3 worked out at 23.8 µM; in the series on MCF7 it was 39.8 µM. Further, the Activity in the series with Rattus norvegicus [1] is on record as 41.98%. Also, in the series with Rattus norvegicus [2], the potency ratio vs letrozole amounted to 1.93. This molecule had an LD50 at 24 h in [3] of 232 mg/kg.

As to `N#Cc1c(-c2nnc(O)c3nn(-c4ccc(Cl)cc4)cc23)nn(-c2ccccc2)c1-c1ccccc1`, the GI50 is greater than 100 µM in the series with MDA-MB-231; 91.3 µM in the series with IGROV-1; greater than 100 µM in the series on MDA-N; greater than 100 µM in the series with BT-549; greater than 100 µM in the series on NCI/ADR-RES; 33.4 µM with OVCAR-3. Besides, the GI50 in the series on OVCAR-8 is 3.23 µM; in the series on MDA-MB-435, greater than 100 µM; in [4] it was greater than 100 µM; in the series with T47D, greater than 100 µM; with OVCAR-5, 32.8 µM; in the series on OVCAR-4, 4.38 µM. Moreover, the GI50 is 30.8 µM in the series with SK-OV-3 and greater than 100 µM in the series on MCF7. The Activity in the series with Rattus norvegicus [1] was determined as 23.76%. In the series with Rattus norvegicus [2], the potency ratio vs letrozole turned out to be 1.09. In series [3], this molecule registered an LD50 at 24 h of 322 mg/kg.

Regarding `CCOC(=O)c1nn(-c2ccc(C)cc2)cc1C(=O)c1nn(-c2ccccc2)c(-c2ccccc2)c1C#N`, the GI50 is greater than 100 µM in the series with MDA-MB-231; 94.8 µM in the series on IGROV-1; greater than 100 µM with MDA-N; greater than 100 µM in the series with BT-549; greater than 100 µM in the series with NCI/ADR-RES; 91.8 µM in the series with OVCAR-3. The GI50 is 9.18 µM in the series on OVCAR-8; greater than 100 µM with MDA-MB-435; greater than 100 µM in series [4]; greater than 100 µM with T47D; greater than 100 µM in the series on OVCAR-5; 5.46 µM in the series on OVCAR-4. For the same molecule, the GI50 with SK-OV-3 and in the series with MCF7 was greater than 100 µM throughout. Besides, the Activity with Rattus norvegicus [1] is on record as 42.83%. Moreover, the potency ratio vs letrozole in the series on Rattus norvegicus [2] came out at 1.96. Besides, the LD50 at 24 h in [3] amounted to 274 mg/kg.

For the molecule `N#Cc1c(C(=O)/C=C/N2CCOCC2)nn(-c2ccccc2)c1-c1ccccc1`, the GI50 with MDA-MB-231 is greater than 100 µM; with IGROV-1, 88 µM; in the series on MDA-N, 38.4 µM; in the series on BT-549, 41.4 µM; with NCI/ADR-RES, greater than 100 µM; with OVCAR-3 it was 21.5 µM. The GI50 was greater than 100 µM with OVCAR-8; greater than 100 µM in the series on MDA-MB-435; greater than 100 µM in series [4]; greater than 100 µM with T47D; 90.8 µM in the series on OVCAR-5; 62.8 µM with OVCAR-4. Also, the GI50 was 33.8 µM in the series with SK-OV-3 and 5.49 µM in the series on MCF7. Also, the Activity in the series with Rattus norvegicus [1] came to 43.43%. The potency ratio vs letrozole in the series on Rattus norvegicus [2] was determined as 2. Further, in series [3], the median lethal dose (LD50) at 24 h came out at 463 mg/kg.
